Results from ChEMBL document CHEMBL4825702, “5-Aminonaphthalene derivatives as selective nonnucleoside nuclear receptor binding SET domain-protein 2 (NSD2) inhibitors for the treatment of multiple myeloma” (Eur J Med Chem, 2021).
The source made the active and inactive calls. The calls are words filed in the database; no cut-off is given here.

Legend:
[1] = target: Histone-lysine N-methyltransferase, H3 lysine-79 specific (Homo sapiens, UniProt Q8TEK3); assay: Inhibition of DOT1L (unknown origin) using SAM as substrate preincubated for 10 mins followed by substrate addition measured after 4 hrs by AlphaLISA method
[2] = Inhibition of MET transcriptional activity in human KMS-11 cells assessed as reduction in H3K36 methylation at 10 uM measured after 72 hrs by chip q-PCR analysis
[3] = target: Histone-lysine N-methyltransferase 2B (Homo sapiens, UniProt Q9UMN6); assay: Inhibition of MLL4 (unknown origin) using SAM as substrate preincubated for 10 mins followed by substrate addition measured after 4 hrs by HTRF method
How it was run: (§1)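 HTRF assay: inhibitor plus enzyme preincubated 10 min at room temperature, then peptide/SAM mix added and incubated at room temperature. Antibody and SA-XL665 detection mix added for 1 h in subdued light. Emission read at 665 and 620 nm; IC50 from two separate experiments.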

KMS-11 [4] = assay: Antiproliferative activity against human KMS-11 cells assessed as reduction in cell viability incubated for 6 days by CCK8 assay; conditions: KMS-11, 6 days
[5] = target: Protransforming growth factor alpha (Homo sapiens) (UniProt P01135); assay: Inhibition of TGFA transcriptional activity in human KMS-11 cells assessed as reduction in H3K36 methylation at 10 uM measured after 72 hrs by chip q-PCR analysis; assay type: cell-based
How it was run: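 KMS11 cells treated with test agent or DMSO. ChIP with magnetic-bead enzymatic chromatin IP kit using anti-H3K36me2, anti-histone H3 and IgG control antibodies. H3K36me2 quantified by qPCR with primers spanning the promoter regions of TGFA, MET, PAK1 and RRAS2.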

RS4-11 [6] = assay: Toxicity in SCID mouse xenografted with human RS4-11 cells assessed as body weight LOSS at 25 to 50 mg/kg, ip qd administered consecutively for 21 days; assay type: functional, organism-based; conditions: dose 25-50 mg/kg, time 21.0 day
How it was run: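 Female SCID mice, 4 weeks old, implanted subcutaneously in the flank with 1 × 10⁷ RS4:11 cells in 0.2 mL PBS. At about 100 mm³, groups of n = 8 received 25 or 50 mg/kg or vehicle intraperitoneally once daily for 21 days. Body weight and tumors measured twice weekly.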

MV4-11 [7] = assay: cells; conditions: Homo sapiens, MV4-11, 72 h, read-out: Activity
KMS-11 [8] = assay: cells; conditions: Homo sapiens, KMS-11, 72 h, read-out: Activity
RS4-11 [9] = assay: Antiproliferative activity against human RS4-11 cells assessed as reduction in cell viability incubated for 6 days by CCK8 assay; conditions: RS4-11, 6 days
KARPAS-422 = assay: Antiproliferative activity against human KARPAS-422 cells assessed as reduction in cell viability incubated for 6 days by CCK8 assay
[10] = target: Histone-lysine N-methyltransferase 2A (Homo sapiens, UniProt Q03164); assay: Inhibition of MLLI (unknown origin) using SAM as substrate preincubated for 10 mins followed by substrate addition measured after 4 hrs by HTRF method; how it was run: as §1
[11] = Cmax in CD-1 mouse at 2 mg/kg, ip measured up to 24 hrs by LC-MS/MS; assay type: ADME, organism-based; design: route intraperitoneal, dose 2 mg/kg, time <=24; conditions: in vivo
How it was run: (§2)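 CD-1 mice given a single 2 mg/kg dose i.p. or i.v. (n = 3 per group). Blood sampled at 0, 0.083, 0.25, 0.5, 1, 2, 4, 6, 8 and 24 h and centrifuged for plasma, with internal standard added. Plasma deproteinized with methanol/acetonitrile (1:1), supernatant diluted with acetonitrile/water, and compound measured by LC/MS/MS.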

[12] = AUC in CD-1 mouse at 2 mg/kg, ip measured up to 24 hrs by LC-MS/MS; assay type: ADME, organism-based; design: route intraperitoneal, dose 2 mg/kg, time <=24; conditions: in vivo; how it was run: as §2
MV4-11 [13] = assay: Antiproliferative activity against human MV4-11 cells assessed as reduction in cell viability incubated for 6 days by CCK8 assay
[14] = target: Histone-lysine N-methyltransferase EZH2 (Homo sapiens, UniProt Q15910); assay: Inhibition of EZH2 (unknown origin) using SAM as substrate preincubated for 10 mins followed by substrate addition measured after 4 hrs by HTRF method; how it was run: as §1
[15] = Volume of distribution in CD-1 mouse at 2 mg/kg, iv measured up to 24 hrs by LC-MS/MS; assay type: ADME, organism-based; conditions: in vivo
How it was run: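 CD-1 mice dosed at 2 mg/kg i.p. or i.v., n = 3 per group. Blood sampled at 0, 0.083, 0.25, 0.5, 1, 2, 4, 6, 8 and 24 h and spun for plasma. Internal standard added, deproteinized with methanol/acetonitrile (1:1), supernatant diluted and analysed by LC/MS/MS.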

RS4-11 [16] = assay: cells; conditions: Homo sapiens, RS4-11, 72 h, read-out: Activity
Jurkat = assay: Antiproliferative activity against human Jurkat cells assessed as reduction in cell viability incubated for 6 days by CCK8 assay
NCI-H929 = assay: Antiproliferative activity against human NCI-H929 cells assessed as reduction in cell viability incubated for 6 days by CCK8 assay
Pfeiffer = assay: Antiproliferative activity against human Pfeiffer cells assessed as reduction in cell viability incubated for 6 days by CCK8 assay
[17] = Half life in CD-1 mouse at 2 mg/kg, iv measured up to 24 hrs by LC-MS/MS; assay type: ADME, organism-based; conditions: in vivo; how it was run: as §2
KMS-11 [18] = assay: Antiproliferative activity against human KMS-11 cells assessed as reduction in cell viability incubated for 6 days by CCK8 assay; assay type: functional, cell-based; conditions: dose 1-100 µM, time 6.0 day
How it was run: (§3)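 Cells seeded in triplicate at 6000–20000 per well and left 24 h, then exposed to increasing concentrations for a further 6 days. Viability read with CCK-8 and growth IC50 derived from the dose–response.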

U2932 = assay: Antiproliferative activity against human U2932 cells assessed as reduction in cell viability incubated for 6 days by CCK8 assay
[19] = Clearance in CD-1 mouse at 2 mg/kg, iv measured up to 24 hrs by LC-MS/MS; assay type: ADME, organism-based; conditions: in vivo
How it was run: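 CD-1 mice given a single 2 mg/kg i.v. dose (n = 3). Plasma collected at 0–24 h (0.083, 0.25, 0.5, 1, 2, 4, 6, 8, 24 h), deproteinized with methanol/acetonitrile 1:1 and analysed by LC/MS/MS. Clearance derived from the plasma concentration–time data.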

RS4-11 [20] = assay: Antiproliferative activity against human RS4-11 cells assessed as reduction in cell viability incubated for 6 days by CCK8 assay; assay type: functional, cell-based; conditions: dose 1-100 µM, time 6.0 day; how it was run: as §3
WSUDLCL2 = assay: Antiproliferative activity against human WSUDLCL2 cells assessed as reduction in cell viability incubated for 6 days by CCK8 assay

Sequence of Histone-lysine N-methyltransferase, H3 lysine-79 specific (Q8TEK3 whole entry): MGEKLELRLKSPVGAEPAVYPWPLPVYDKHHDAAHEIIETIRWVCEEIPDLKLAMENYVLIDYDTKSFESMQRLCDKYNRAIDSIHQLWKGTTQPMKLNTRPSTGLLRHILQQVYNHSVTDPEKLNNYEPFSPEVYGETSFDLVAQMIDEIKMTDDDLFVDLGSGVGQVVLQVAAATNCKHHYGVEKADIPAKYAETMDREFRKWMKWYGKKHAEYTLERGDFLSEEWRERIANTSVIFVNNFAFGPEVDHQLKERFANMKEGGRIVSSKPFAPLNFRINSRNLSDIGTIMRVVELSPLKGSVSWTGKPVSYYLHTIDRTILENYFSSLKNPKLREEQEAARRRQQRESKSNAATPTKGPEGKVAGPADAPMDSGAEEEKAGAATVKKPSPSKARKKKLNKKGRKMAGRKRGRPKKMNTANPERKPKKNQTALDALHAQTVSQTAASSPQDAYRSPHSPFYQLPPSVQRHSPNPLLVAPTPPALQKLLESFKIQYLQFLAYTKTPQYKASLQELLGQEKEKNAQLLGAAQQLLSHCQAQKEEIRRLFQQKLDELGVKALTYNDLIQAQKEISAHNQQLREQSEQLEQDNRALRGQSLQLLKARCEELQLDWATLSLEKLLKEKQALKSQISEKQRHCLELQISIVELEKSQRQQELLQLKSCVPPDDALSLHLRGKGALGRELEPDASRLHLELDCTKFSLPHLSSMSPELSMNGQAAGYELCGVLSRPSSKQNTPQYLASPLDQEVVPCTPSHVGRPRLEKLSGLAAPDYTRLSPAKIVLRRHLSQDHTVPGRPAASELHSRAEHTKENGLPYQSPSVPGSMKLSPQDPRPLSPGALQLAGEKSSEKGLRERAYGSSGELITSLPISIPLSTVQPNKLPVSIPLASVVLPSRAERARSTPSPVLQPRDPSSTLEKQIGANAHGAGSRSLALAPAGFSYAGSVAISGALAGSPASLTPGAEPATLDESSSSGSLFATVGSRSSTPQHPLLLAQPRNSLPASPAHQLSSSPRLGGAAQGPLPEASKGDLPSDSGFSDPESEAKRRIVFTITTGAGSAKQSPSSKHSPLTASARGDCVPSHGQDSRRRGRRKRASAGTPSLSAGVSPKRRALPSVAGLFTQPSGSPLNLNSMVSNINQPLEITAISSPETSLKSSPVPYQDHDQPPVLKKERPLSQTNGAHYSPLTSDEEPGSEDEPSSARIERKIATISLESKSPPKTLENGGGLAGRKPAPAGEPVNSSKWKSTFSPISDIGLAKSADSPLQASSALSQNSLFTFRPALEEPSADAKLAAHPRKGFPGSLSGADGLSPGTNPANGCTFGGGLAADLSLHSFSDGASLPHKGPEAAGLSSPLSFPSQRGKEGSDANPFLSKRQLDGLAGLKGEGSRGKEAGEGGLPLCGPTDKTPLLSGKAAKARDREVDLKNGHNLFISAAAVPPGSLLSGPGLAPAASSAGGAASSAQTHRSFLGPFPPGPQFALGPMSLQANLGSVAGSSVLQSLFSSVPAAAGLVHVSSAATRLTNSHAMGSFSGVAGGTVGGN
Sequence of Protransforming growth factor alpha (Homo sapiens) (P01135 whole entry): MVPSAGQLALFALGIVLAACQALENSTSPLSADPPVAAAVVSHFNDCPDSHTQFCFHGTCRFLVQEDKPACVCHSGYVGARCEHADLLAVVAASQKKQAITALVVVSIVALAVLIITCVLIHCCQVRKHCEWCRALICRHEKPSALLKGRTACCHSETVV
Sequence of Histone-lysine N-methyltransferase EZH2 (Q15910 whole entry): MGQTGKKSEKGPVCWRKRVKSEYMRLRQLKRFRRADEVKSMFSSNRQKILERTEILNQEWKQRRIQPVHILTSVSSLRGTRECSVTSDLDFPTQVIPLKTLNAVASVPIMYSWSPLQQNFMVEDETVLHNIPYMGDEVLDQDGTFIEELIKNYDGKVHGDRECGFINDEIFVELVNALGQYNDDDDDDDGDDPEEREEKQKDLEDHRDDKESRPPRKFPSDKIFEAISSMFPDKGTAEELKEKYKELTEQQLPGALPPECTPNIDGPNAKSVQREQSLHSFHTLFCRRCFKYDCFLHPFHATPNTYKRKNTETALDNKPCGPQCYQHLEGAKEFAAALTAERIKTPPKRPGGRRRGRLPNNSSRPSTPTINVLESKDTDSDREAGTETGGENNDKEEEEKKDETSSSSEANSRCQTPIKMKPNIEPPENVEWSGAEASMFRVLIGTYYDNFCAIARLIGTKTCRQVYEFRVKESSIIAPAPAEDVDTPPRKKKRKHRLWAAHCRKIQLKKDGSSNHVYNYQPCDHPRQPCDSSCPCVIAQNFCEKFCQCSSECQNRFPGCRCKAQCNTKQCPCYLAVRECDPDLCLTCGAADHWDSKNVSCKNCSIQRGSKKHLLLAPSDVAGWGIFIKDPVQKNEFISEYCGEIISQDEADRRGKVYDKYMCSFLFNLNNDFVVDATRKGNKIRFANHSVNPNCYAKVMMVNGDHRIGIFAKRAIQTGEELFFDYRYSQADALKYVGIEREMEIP

SMILES: Cl.Nc1cccc2c(S(=O)(=O)NCc3ccccc3)cccc12
- IC50 [1]: > 20 µM
- inhibition [2]: Active
- IC50 [3]: > 20 µM
- IC50 (KMS-11 [4]): 1.88 µM
- inhibition [5]: Active
- Activity (RS4-11 [6]): Not toxic
- viability at 5 µM (MV4-11 [7]): 94.4%
- viability at 10 µM (KMS-11 [8]): 50.4%
- IC50 (RS4-11 [9]): 0.52 µM
- Activity (KARPAS-422): Active
- IC50 [10]: > 20 µM
- Cmax [11]: 0.433 µg/mL
- AUC at 24 h [12]: 0.15 µg·h/mL
- Activity (MV4-11 [13]): Active
- IC50 [14]: > 20 µM
- Vd [15]: 3.85 L/kg
- viability at 5 µM (RS4-11 [16]): 2.19%
- Activity (Jurkat): Active
- Activity (NCI-H929): Active
- Activity (Pfeiffer): Active
- half-life [17]: 39.6 min
- Activity (KMS-11 [18]): Dose-Dependent Effect
- Activity (U2932): Active
- clearance [19]: 9.78 L/h/kg
- Activity (RS4-11 [20]): Dose-Dependent Effect
- Activity (WSUDLCL2): Active
